Results gathered from unrelated publications.
Target: Delta-type opioid receptor (OPRD1, Homo sapiens, UniProt P41143)

CC1(C)SSC(C)(C)[C@@H](NC(=O)[C@@H](N)Cc2ccc(O)cc2)C(=O)NCC(=O)N[C@@H](Cc2ccccc2)C(=O)N2CCN(CC2)C(=O)[C@H](Cc2ccccc2)NC(=O)CNC(=O)[C@@H]1NC(=O)[C@@H](N)Cc1ccc(O)cc1
Emax (cAMP; agonist; luciferase; HEK293): 206%

CCN(CC)CCCC[C@H](NC(=O)[C@H](CC(C)C)NC(=O)[C@H](C)NC(=O)[C@H](Cc1ccccc1)NC(=O)c1ccc(C(C)(C)C)cc1)C(=O)N[C@@H](CO)C(=O)OC
remaining binding (ligand displacement; radioligand; 10 µM): 71.4%

Nc1ncc(-c2nc(N3CCOCC3)nc(N3CCOCC3)n2)c(C(F)F)n1
remaining signal (cell-free assay; radioligand; 10 µM): 103%

c1ccc(C(NCCNC(c2ccccc2)c2ccccc2)c2ccccc2)cc1
inhibition (ligand displacement; 10 µM): 81%

O=C(c1ccc(F)cc1)N1CC(COc2ccc(Br)cc2)(C(=O)O)C1
inhibition (cell-free assay; 10 µM): -5.22%

CC[C@@H]1CN2CC[C@@]3(O)C(=Nc4cccc(-c5ccccc5)c43)[C@@H]2C[C@@H]1/C(=C\OC)C(=O)OC
Emax (β-arrestin recruitment; agonist): > 100%

C[C@H](C(=O)N[C@H]1COc2ccccc2[C@@H]1S(C)(=O)=O)c1ccc(F)cc1
inhibition (ligand displacement; 10 µM): 1%

Clc1ccc2c(C3CCN(CCc4c[nH]c5ccccc45)CC3)c[nH]c2c1
inhibition (ligand displacement; radioligand; 10 µM): 35%

COCc1c(-c2cc3cc(C)cc(OC)c3s2)c2c(N)ncnn2c1CN1CCNC(=O)C1
inhibition (ligand displacement; radioligand; 10 µM): 16%

CC(C)N1CCC[C@H]1CNC(=O)c1cn(C2CCCC2)c(=O)c2c1c1ccccc1n2C
inhibition (ligand displacement; radioligand; 10 µM): 6%

CC[C@@H]1CN2CC[C@@]3(O)C(=Nc4cccc(-c5ccoc5)c43)[C@@H]2C[C@@H]1/C(=C\OC)C(=O)OC
Emax (β-arrestin recruitment; agonist): > 100%

Cc1cc(Nc2nccc(C)n2)cc(-c2cnc([C@@]3(O)CC[C@H](C(=O)O)C(C)(C)C3)s2)c1
inhibition (ligand displacement; 10 µM): 12.8%
